# Measured values: ChEMBL document CHEMBL4052644, “Synthesis of novel benzylidene analogues of betulinic acid as potent cytotoxic agents” (Eur J Med Chem, 2017)
# Assays:
# [1] = Selectivity index, ratio of IC50 for human FR2 cells to IC50 for human HCT116 cells; type: functional
# Method in brief: (§1)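 Selectivity index is the IC50 in normal breast epithelial fR2 cells divided by the IC50 in each cancer line. All IC50 values come from the SRB assay.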
# [2] = Selectivity index, ratio of IC50 for human FR2 cells to IC50 for human MCF7 cells; type: functional; method in brief: as §1
# [3] = system: MCF7; test: Growth inhibition of human MCF7 cells at 10 uM after 48 hrs by SRB assay relative to control; type: functional; conditions: MCF7, 48 h, read-out: GI
# Method in brief: (§2)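 Primary SRB screen of every compound at a single concentration of 10 µM. Growth inhibition is expressed relative to control.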
# [4] = system: PC-3; test: Growth inhibition of human PC3 cells at 10 uM after 48 hrs by SRB assay relative to control; type: functional; conditions: PC-3, 48 h, read-out: GI; method in brief: as §2
# [5] = system: HCT-116; test: Cytotoxicity against human HCT116 cells assessed as reduction in cell viability after 48 hrs by SRB assay; type: functional, cell-based; conditions: HCT-116, 48 h
# Method in brief: (§3)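 SRB assay. Compounds active at 10 µM in the primary screen were retested at 1, 2.5 and 5 µM, and IC50 was calculated from these concentrations. The normal breast epithelial line fR2 was tested alongside the cancer lines.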
# [6] = system: A549; test: Growth inhibition of human A549 cells at 10 uM after 48 hrs by SRB assay relative to control; type: functional; conditions: A549, 48 h, read-out: GI; method in brief: as §2
# [7] = system: PC-3; test: Cytotoxicity against human PC3 cells assessed as reduction in cell viability after 48 hrs by SRB assay; type: functional, cell-based; conditions: PC-3, 48 h; method in brief: as §3
# [8] = system: MCF7; test: Cytotoxicity against human MCF7 cells assessed as reduction in cell viability after 48 hrs by SRB assay; type: functional, cell-based; conditions: MCF7, 48 h; method in brief: as §3
# [9] = Cytotoxicity against human FR2 cells assessed as reduction in cell viability after 48 hrs by SRB assay; type: cell-based; conditions: FR2, 48 h; method in brief: as §3
# [10] = Selectivity index, ratio of IC50 for human FR2 cells to IC50 for human A549 cells; type: functional; method in brief: as §1
# [11] = system: A549; test: Cytotoxicity against human A549 cells assessed as reduction in cell viability after 48 hrs by SRB assay; type: functional, cell-based; conditions: A549, 48 h; method in brief: as §3
# [12] = system: HCT-116; test: Growth inhibition of human HCT116 cells at 10 uM after 48 hrs by SRB assay relative to control; type: functional; conditions: HCT-116, 48 h, read-out: GI; method in brief: as §2
# [13] = system: MIA PaCa-2; test: Growth inhibition of human MIAPaCa2 at 10 uM after 48 hrs by SRB assay relative to control; type: functional; conditions: MIA PaCa-2, 48 h, read-out: GI; method in brief: as §2
# [14] = Selectivity index, ratio of IC50 for human FR2 cells to IC50 for human MIAPaCa2 cells; type: functional; method in brief: as §1
# [15] = Selectivity index, ratio of IC50 for human FR2 cells to IC50 for human PC3 cells; type: functional; method in brief: as §1
# [16] = system: MIA PaCa-2; test: Cytotoxicity against human MIAPaCa2 cells assessed as reduction in cell viability after 48 hrs by SRB assay; type: functional, cell-based; conditions: MIA PaCa-2, 48 h; method in brief: as §3
SMILES,Ratio IC50 [1],Ratio IC50 [2],inhibition of growth at 10 µM [3] [%],inhibition of growth at 10 µM [4] [%],IC50 [5] [µM],inhibition of growth at 10 µM [6] [%],IC50 [7] [µM],IC50 [8] [µM],IC50 [9] [µM],Ratio IC50 [10],IC50 [11] [µM],inhibition of growth at 10 µM [12] [%],inhibition of growth at 10 µM [13] [%],Ratio IC50 [14],Ratio IC50 [15],IC50 [16] [µM]
C=C(C)[C@@H]1CC[C@]2(C(=O)O)CC[C@]3(C)[C@H](CC[C@@H]4[C@@]5(C)C/C(=C\c6ccsc6)C(=O)C(C)(C)[C@@H]5CC[C@]43C)[C@@H]12,4.066,7.151,92,82,5.1,95,6.7,2.9,20.7,5.317,3.9,91,76,3.913,3.095,5.3
C=C(C)[C@@H]1CC[C@]2(C(=O)O)CC[C@]3(C)[C@H](CC[C@@H]4[C@@]5(C)C/C(=C\c6ccc(Br)o6)C(=O)C(C)(C)[C@@H]5CC[C@]43C)[C@@H]12,4.696,2.432,92,79,2.9,91,5.7,5.6,13.6,4.69,2.9,87,75,2.619,2.389,5.2
C=C(C)[C@@H]1CC[C@]2(C(=O)O)CC[C@]3(C)[C@H](CC[C@@H]4[C@@]5(C)C/C(=C\c6ccccc6Br)[C@H](O)C(C)(C)[C@@H]5CC[C@]43C)[C@@H]12,,2.642,57,19,> 10,47,> 10,8.2,21.7,,> 10,43,49,2.257,,9.6
C=C(C)[C@@H]1CC[C@]2(C(=O)O)CC[C@]3(C)[C@H](CC[C@@H]4[C@@]5(C)C/C(=C\c6cccc(Br)c6)[C@H](O)C(C)(C)[C@@H]5CC[C@]43C)[C@@H]12,,1.86,65,59,> 10,90,5.5,8.06,15,4.16,3.6,46,22,1.041,2.72,14.4
C=C(C)[C@@H]1CC[C@]2(C(=O)O)CC[C@]3(C)[C@H](CC[C@@H]4[C@@]5(C)C/C(=C\c6cccc([N+](=O)[O-])c6)[C@H](O)C(C)(C)[C@@H]5CC[C@]43C)[C@@H]12,3.092,2.68,77,80,3.9,92,4.1,4.5,12.1,9.88,1.22,88,80,1.8,2.941,6.7
C=C(C)[C@@H]1CC[C@]2(C(=O)O)CC[C@]3(C)[C@H](CC[C@@H]4[C@@]5(C)C/C(=C\c6ccc(F)cc6)[C@H](O)C(C)(C)[C@@H]5CC[C@]43C)[C@@H]12,9.62,12.22,77,48,1.5,59,> 10,1.18,14.4,3.6,4,67,78,8.702,,1.21
C=C(C)[C@@H]1CC[C@]2(C(=O)O)CC[C@]3(C)[C@H](CC[C@@H]4[C@@]5(C)C/C(=C\c6ccc(F)cc6)C(=O)C(C)(C)[C@@H]5CC[C@]43C)[C@@H]12,19.73,16.15,95,95,3.6,92,6.4,4.4,71.1,27.33,2.6,99,96,13.15,11.1,5.4
C=C(C)[C@@H]1CC[C@]2(C(=O)O)CC[C@]3(C)[C@H](CC[C@@H]4[C@@]5(C)C/C(=C\c6ccc([N+](=O)[O-])cc6)C(=O)C(C)(C)[C@@H]5CC[C@]43C)[C@@H]12,10.02,4.525,83,37,1.4,82,> 10,3.1,14,9.353,1.5,75,61,2.158,,6.5
C=C(C)[C@@H]1CC[C@]2(C(=O)O)CC[C@]3(C)[C@H](CC[C@@H]4[C@@]5(C)C/C(=C\c6cccc7ccccc67)C(=O)C(C)(C)[C@@H]5CC[C@]43C)[C@@H]12,1.463,1.429,67,71,8.4,90,5.3,8.6,12.3,3.977,3.09,62,64,1.555,2.318,7.9
C=C(C)[C@@H]1CC[C@]2(C(=O)O)CC[C@]3(C)[C@H](CC[C@@H]4[C@@]5(C)C/C(=C\c6cccnc6)C(=O)C(C)(C)[C@@H]5CC[C@]43C)[C@@H]12,50.76,38.46,97,67,1.97,94,6.6,2.6,100,32.25,3.1,96,97,20.4,15.15,4.9
C=C(C)[C@@H]1CC[C@]2(C(=O)O)CC[C@]3(C)[C@H](CC[C@@H]4[C@@]5(C)C/C(=C\c6ccc(F)c(Br)c6)C(=O)C(C)(C)[C@@H]5CC[C@]43C)[C@@H]12,8.132,6.671,85,71,5.8,89,8.02,7.07,47.2,12.09,3.9,89,82,6.836,5.881,6.9
C=C(C)[C@@H]1CC[C@]2(C(=O)O)CC[C@]3(C)[C@H](CC[C@@H]4[C@@]5(C)C/C(=C\c6cccc([N+](=O)[O-])c6)C(=O)C(C)(C)[C@@H]5CC[C@]43C)[C@@H]12,1.602,1.715,70,41,7.6,75,> 10,7.1,12.2,2.591,4.7,69,31,,3.009,> 10
C=C(C)[C@@H]1CC[C@]2(C(=O)O)CC[C@]3(C)[C@H](CC[C@@H]4[C@@]5(C)C/C(=C\c6cccc7ccccc67)[C@H](O)C(C)(C)[C@@H]5CC[C@]43C)[C@@H]12,2.788,1.338,64,36,3.6,36,> 10,7.5,10,,> 10,55,62,1.416,,7.09
